These results are taken from ChEMBL document CHEMBL1143339, “Design and synthesis of amidoxime derivatives for orally potent C-alkylamidine-based antimalarial agents” (Bioorg Med Chem Lett, 2009).

Experiment [1] concerns Plasmodium vinckei petteri. The experiment is described as follows: Antimalarial activity against Plasmodium vinckei petteri 279BY infected Swiss mice (Mus musculus) at daily intraperitoneal dose for 4 days. It is filed as functional. Particulars: ip, 96 h. The method, boiled down: (§1)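 Female Swiss mice infected iv with 10⁷ P. vinckei petteri 279BY parasites (about 0.5% parasitemia on day 1). Dosed ip or orally once daily on days 1–4 post-infection. Parasitemia read on day 5 and expressed as % of untreated control. Three mice per dose; mean ± SEM.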

Experiment [2] concerns Plasmodium vinckei petteri. Description: Antimalarial activity against Plasmodium vinckei petteri 279BY infected Swiss mice (Mus musculus) at daily peroral dose for 4 days. It is filed as functional. Particulars: po, 96 h. The method, boiled down:
as §1

For experiment [3], the system named is Plasmodium vinckei petteri. The experiment is described as follows: Antimalarial activity against Plasmodium vinckei petteri 279BY infected Swiss mice (Mus musculus) at 120 mg/kg/day peroral dose over 4 days. The experiment is classed as functional. Particulars: route oral. The method, boiled down:
as §1

Experiment [4] has as its system Plasmodium vinckei petteri. Description: Antimalarial activity against Plasmodium vinckei petteri 279BY infected Swiss mice (Mus musculus) at 20 mg/kg/day intraperitoneal dose over 4 days. It is filed as functional. The method, boiled down: as §1
The test system of another experiment is Plasmodium falciparum. The experiment is described as follows: Antimalarial activity after 48 hrs against chloroquine-sensitive Plasmodium falciparum Nigerian by [3H]hypoxanthine uptake. It is filed as functional, organism-based. The method, boiled down:
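IC50 against P. falciparum given as the mean of at least two independent experiments, each run in duplicate.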

Experiment [5] deals with Plasmodium vinckei petteri. The experiment is described as follows: Antimalarial activity against Plasmodium vinckei petteri 279BY infected Swiss mice (Mus musculus) at 180 mg/kg/day peroral dose over 4 days. It is filed as functional. Particulars: route oral. The method, boiled down: as §1

For orientation: ED50 means the dose that gives a 50% effect, or the effect in half of the subjects. A lower ED50 goes with an effect at a small dose. By IC50 is commonly meant the concentration at which inhibition is half-maximal.

As to `N=C(CCCCCCCCCCCC/C(N)=N\OC(=O)Nc1ccccc1)NOC(=O)Nc1ccccc1`, the results for the ED50 in experiment [1] and in experiment [2] were greater than 20 mg/kg and greater than 180 mg/kg, respectively.

Take `O=c1[nH]c(CCCCCCCCCCCCc2nsc(=O)[nH]2)ns1`: the ED50 in experiment [1] is 20 mg/kg; in experiment [2], greater than 120 mg/kg. The values for the Activity in experiment [3] and in experiment [4] were 25% and 50%, respectively. Further, the IC50 in the experiment on Plasmodium falciparum worked out at 17.5 nM.

Turning to `O=c1[nH]c(CCCCCCCCCCCCc2noc(=O)[nH]2)no1`, the results for the ED50 in experiment [1] and in experiment [2] were greater than 20 mg/kg and 100 mg/kg, respectively. Besides, in the experiment with Plasmodium falciparum, the IC50 was found to be 9200 nM.

On to `N=C(N)CCCCCCCCCCCCC(=N)N` [TETRADECANEBIS(IMIDAMIDE)], for which the results for the ED50 in experiment [1] and in experiment [2] were greater than 10 mg/kg and greater than 100 mg/kg, respectively.

On to `N/C(CCCCCCCCCCCC/C(N)=N/O)=N\O`, for which, in experiment [2], the 50% effect level (ED50) was put at a dose of 120 mg/kg. Besides, the midpoint of inhibition in the experiment on Plasmodium falciparum, the IC50, lay at 3500 nM.

As for `CC(=O)O/N=C(/N)CCCCCCCCCCCCC(=N)NOC(C)=O`, the ED50 in experiment [1] was greater than 10 mg/kg; in experiment [2], greater than 90 mg/kg. The same molecule returned an IC50 in the experiment on Plasmodium falciparum of 1400 nM.

In the case of `Cc1c(CCO)sc[n+]1CCCCCCCCCCCC[n+]1csc(CCO)c1C` [ALBITIAZOLIUM BROMIDE], it took 2.2 nM to reach half-maximal inhibition in the experiment with Plasmodium falciparum (IC50).

`NC(=O)c1nc(CCCCCCCCCCCCc2noc(C(N)=O)n2)no1` gave an ED50 in experiment [1] greater than 20 mg/kg. The IC50 in the experiment with Plasmodium falciparum came out at 7000 nM.

As to `CS(=O)(=O)O/N=C(/N)CCCCCCCCCCCCC(=N)NOS(C)(=O)=O`, the ED50 in experiment [1] was 7 mg/kg; in experiment [2], 40 mg/kg. This molecule returned an IC50 in the experiment on Plasmodium falciparum of 2.5 nM.

As for `N=C(CCCCCCCCCCCC/C(N)=N\OC(=O)c1ccccc1)NOC(=O)c1ccccc1`, the ED50 in experiment [1] is greater than 10 mg/kg; in experiment [2], greater than 90 mg/kg. For the same molecule, the IC50 in the experiment on Plasmodium falciparum came to 1100 nM.

Consider `N#Cc1nc(CCCCCCCCCCCCc2noc(C#N)n2)no1`, for which the ED50 in experiment [1] is greater than 20 mg/kg. 100000 nM corresponded to half-maximal inhibition in the experiment with Plasmodium falciparum (IC50).

Turning to `CCNC(=O)O/N=C(/N)CCCCCCCCCCCCC(=N)NOC(=O)NCC`, the ED50 in experiment [1] was greater than 20 mg/kg; in experiment [2], 90 mg/kg. In experiment [3], this molecule had an Activity of 80%. For the same molecule, the concentration for half-maximal inhibition (IC50) in the experiment on Plasmodium falciparum was found to be 180 nM.

In turn, `CO/N=C(/N)CCCCCCCCCCCCC(=N)NOC` displayed an Activity in experiment [5] of 50%. Also, the ED50 in experiment [1] was greater than 20 mg/kg; in experiment [2], 180 mg/kg. It took 6800 nM to reach half-maximal inhibition in the experiment on Plasmodium falciparum (IC50).
